Experimental data reported in article PMC10712300 (Protein and peptide letters, 2021).
Ends that are not written are not given here.

Experiments:
[1] = patients with type 1 diabetes taking hIAPP mimetic supplements; cited from earlier work
RIN-m cells [2] = test: LDH cytotoxicity assay; assay type: cell-based; settings: 48 h at 37°C; for LDH release / plasma membrane damage, peptide alone: 12.8 μM IAPP alone; for LDH cytotoxicity of hIAPP mixed with animal IAPP: 12.8 μM hIAPP + 12.8 μM animal IAPP (1:1)
In short: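 RIN-m cells were plated overnight and refed with RPMI-1640 + 10% FBS. HFIP-dried IAPPs were resuspended in the same medium by scraping and 30 s vortexing. Each IAPP was added at 12.8 μM, or hIAPP + animal IAPP 1:1, for 48 h at 37°C, 5% CO2. Spontaneous (water) and maximum (lysis buffer) release wells ran 45 min. Supernatant reaction: 30 min RT dark, then stop. A450/A620; % cytotoxicity by kit equation.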

RIN-m cells [3] = test: Cell morphology imaging; assay type: cell-based; settings: for RIN-m cell morphology, peptide alone: 12.8 μM IAPP alone (absence of hIAPP for animal variants); for RIN-m cell morphology, hIAPP mixed with animal IAPP: 12.8 μM hIAPP + animal IAPP, 1:1 ratio
[4] = system: hIAPP aggregation / fibril formation; settings: cited from earlier work
[5] = cited from earlier work
[6] = AFM / amyloid fibril formation of an IAPP peptide by itself; assay type: physicochemical; settings: 37 μM hIAPP alone, 20 mM tris pH 7.40, 37°C, 40 min shaking, deposited onto mica
In short: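 HFIP stocks of peptide (0.125 mg/mL) were sonicated 10 min and held at −80°C. HFIP was removed under vacuum and peptide dissolved in 20 mM Tris pH 7.40. hIAPP was held at 37 μM, alone or with animal IAPP at 37 μM (1:1). Incubation: 37°C, 200 rpm, 40 min. Samples were spotted on fresh mica for 5 min, water-washed, dried, and imaged by AC-mode AFM without flattening.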

Substance	average weight loss [1]	LDH release / plasma membrane damage, peptide alone (RIN-m cells [2])	LDH cytotoxicity of hIAPP mixed with animal IAPP (RIN-m cells [2])	RIN-m cell morphology, peptide alone (RIN-m cells [3])	RIN-m cell morphology, hIAPP mixed with animal IAPP (RIN-m cells [3])	inhibition of hIAPP aggregation (literature) [4]	independent aggregation, fibril formation and toxicity to living cells [5]	fibril formation of the peptide alone (AFM) [6]
pramlintide	about 2 kg	–	–	–	–	–	–	–
rat IAPP: synthetic naturally occurring rat variant of IAPP, non-amyloidogenic	–	very little effect on the cellular plasma membrane	increased the amount of cytotoxicity in the cell	did not cause significant changes to RIN-m morphology	many cells with a round shape and detached from the plate	modest inhibitors of hIAPP aggregation	does not independently aggregate, form fibrils, or show toxicity to living cells	–
cat IAPP: synthetic naturally occurring cat variant of IAPP (KCNTATCATQRLANFLIRSSNNLGAILSPTNVGSNTY; ends and bridges not checked; cysteine pairing not given here; UniProt P12967 34-70, looked up)	–	some damage to the plasma membrane of the cells, but much less compared to hIAPP	decreased the toxicity of hIAPP and reduced the amount of damage to the plasma membrane	some rounding of cells and detaching from the plate	cells looking better than cells incubated with hIAPP alone	–	–	–
Human Islet Amyloid Polypeptide (KCNTATCATQRLANFLVHSSNNFGAILSSTNVGSNTY; Islet amyloid polypeptide; UniProt P10997 34-70, looked up) [hIAPP, reference compound]	–	increased the release of LDH into the media	–	changes in cellular shape, formation of granular nuclear structures, and detachment of numerous cells from the plate surface	–	–	–	forms high-density plaques of fibrils
